The M2OR odorant receptor database

What follows are molecules tested on T1, A0A140T8K0. Settings: stereoisomer not certain.
T1 sequence (whole entry): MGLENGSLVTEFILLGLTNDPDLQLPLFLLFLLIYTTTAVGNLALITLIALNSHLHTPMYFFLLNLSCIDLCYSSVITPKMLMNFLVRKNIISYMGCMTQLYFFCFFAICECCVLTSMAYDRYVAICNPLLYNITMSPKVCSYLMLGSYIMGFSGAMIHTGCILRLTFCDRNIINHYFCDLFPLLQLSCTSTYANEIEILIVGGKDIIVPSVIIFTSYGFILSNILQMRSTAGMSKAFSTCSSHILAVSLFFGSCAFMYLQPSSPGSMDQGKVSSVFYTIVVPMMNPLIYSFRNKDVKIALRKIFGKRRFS
How it was run: (§1)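 Assay methods differ from source to source, frequently being transient luciferase assays in mammalian cell lines. For each receptor–molecule pair, the label responsive (active) applies when the original authors judged the measured signal statistically different from baseline, and non-responsive (inactive) applies otherwise.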

Odorant receptor agonist call, inactive:
COc1cnccn1
CCC(C)c1nccnc1OC (centres undefined)
O=C1Cc2ccccc2O1
CCCCCCC(C)=O
O=C1CCOc2ccccc21
COc1nccnc1C(C)C
CCCCCCCCCO
CCCCCCOC(C)=O
CC(C)=CCCC(C)CCO (centres undefined)
CCCCCCCO
CCc1ncc(C)nc1CC
CCCCCCCC(C)=O
CCc1nccnc1CC

The molecules below were run on T2, A0A140T8K4. Settings: stereoisomer not certain.
T2 sequence (whole entry): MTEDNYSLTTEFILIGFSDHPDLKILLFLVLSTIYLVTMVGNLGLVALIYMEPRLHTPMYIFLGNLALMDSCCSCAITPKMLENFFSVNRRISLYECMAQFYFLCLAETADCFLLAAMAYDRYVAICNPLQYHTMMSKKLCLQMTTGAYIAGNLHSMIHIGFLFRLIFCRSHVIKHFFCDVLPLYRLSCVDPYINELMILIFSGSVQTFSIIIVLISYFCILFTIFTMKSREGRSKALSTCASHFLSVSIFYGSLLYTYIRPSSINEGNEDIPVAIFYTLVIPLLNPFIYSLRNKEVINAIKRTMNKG
How it was run: as §1

Odorant receptor agonist call, inactive:
COc1nccnc1CC(C)C
Cc1cnc(C)c(C)n1
COc1cnccn1
CC1CCc2nccnc21 (centres undefined)
CC(=O)c1cnccn1
CCC(C)c1nccnc1OC (centres undefined)
O=C1Cc2ccccc2O1
CCCCCCC(C)=O
O=C1CCOc2ccccc21
CCCCOC(=O)C(C)OC(=O)CCC (centres undefined)
COc1nccnc1C(C)C
CC(=O)c1nccnc1C
CCCCCCCCCO
Cc1cnc(C)cn1
CCCCCCOC(C)=O
Cc1cncc(C)n1
CCCC(C)=O
CCc1nccnc1C
Cc1cnccn1
CCCCCCCC(=O)[O-].[H+]
CC(C)=CCCC(C)CCO (centres undefined)
CCc1nccnc1OC
CCCCCCC(=O)[O-].[H+]
COC1=C(C)OC(C)C1=O (centres undefined)

Odorant receptor agonist call, active:
CCc1cnc(C)c(C)n1
CC1=NC(C)C(C)S1 (centres undefined)
